Assay outcomes: PubChem, The Scripps Research Institute Molecular Screening Center
Sampled rows, rich in hits. Any-hit rate of the full collection: about 4.5%.
OX1R antag-1 = blocks the human orexin 1 receptor; O43613; CHO/OX1R cells, Fluo-8 calcium fluorescence, orexin A; inhibition, % at 5 µM; actives 0.43% (n = 330,000); AID 434989;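 active means inhibition above its plate's threshold, mean inhibition of all tested compounds on the plate plus 3 SD, cut at about 37% in these data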;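 further: 0% = orexin A challenge wells and 100% = SB-334867-A antagonist wells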
Target sequence (O43613 whole entry, looked up): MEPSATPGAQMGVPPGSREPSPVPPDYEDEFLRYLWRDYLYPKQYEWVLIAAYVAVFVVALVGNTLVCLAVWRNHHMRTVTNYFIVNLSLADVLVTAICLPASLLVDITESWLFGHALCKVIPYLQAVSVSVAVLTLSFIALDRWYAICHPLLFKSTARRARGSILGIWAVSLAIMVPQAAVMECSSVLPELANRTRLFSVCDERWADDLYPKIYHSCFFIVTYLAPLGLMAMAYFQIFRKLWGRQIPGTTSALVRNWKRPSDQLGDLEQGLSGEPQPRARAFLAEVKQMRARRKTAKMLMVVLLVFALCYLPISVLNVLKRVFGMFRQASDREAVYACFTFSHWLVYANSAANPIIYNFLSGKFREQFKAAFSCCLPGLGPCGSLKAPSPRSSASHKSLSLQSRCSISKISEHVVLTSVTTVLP
OX1R antag-2 = antagonists of human orexin 1 receptor (OX1R). O43613. OX1R-expressing cells, FRET antagonist read-out. inhibition, % at 6.6 µM. actives 1.8% (n = 330,000). AID 485270; in the data active means inhibition mostly above about 38%, no sharp cut-off; inactive means mostly below about 40%;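 further: 0% = agonist challenge alone and 100% = reference antagonist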
GPR7 antagonist = human neuropeptides B/W receptor 1 antagonism | inhibition, % at 4.4 µM | AID 1861 | P48145 | actives 1.1% (n = 290,000) | GPR7-expressing cells, fluorescence antagonist assay; in the data active means inhibition above about 16%, passing the limit was not always enough;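 further: cells stimulated with the agonist NPW; 0% = agonist with vehicle and 100% = vehicle without agonist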
TAAR1 antag = antagonists of human TAAR1; inhibition, % at 3 µM; Q96RJ0; actives 1.5% (n = 360,000); CHO RD-HGA16 TAAR1, Fluo-8 calcium fluorescence, antagonist;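 active means inhibition above a per-plate cutoff, the mean inhibition of test compounds on that plate plus 3 SD, cut at about 49% in these data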;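 further: 0% = DMSO plus EC80 beta-PEA response and 100% = DMSO alone without agonist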
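System: RD-HGA16 CHO cells with stable hTAAR1 and Gα16 | Probe or stimulus: EC80 β-phenethylamine stimulus | Dosing: 3 µM, single point | Times: Dye loading 75 min at 37 °C, then 30 min room temperature | Measured by: Fluo-8 calcium-sensitive fluorescence | Read-out basis: % inhibition of agonist calcium response | Replicates: n of 1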
CHO parental Ca = counter-screen: ATP calcium response change in parental CHO cells; parental CHO-K1, ATP-induced calcium, Fluo-8 fluorescence; inhibition, % at 5.6 µM; actives 0.63% (n = 330,000); AID 463079;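 active means inhibition above that plate's mean sample inhibition plus 3 SD, cut at about 26% in these data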;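 further: 0% = ATP-challenged DMSO wells and 100% = DMSO wells without ATP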
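test system = CHO parental line | reagent = ATP stimulus | measured by = intracellular calcium via Fluo-8 no-wash fluorescent dye | control set = ATP and no-ATP DMSO wells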
TAAR1 agonist = agonists of human TAAR1 | Q96RJ0 | CHO RD-HGA16 TAAR1, Fluo-8 calcium fluorescence; vehicle wells 0%, saturating PEA agonist 100% | activation, % at 3 µM | actives 0.99% (n = 360,000) | AID 624467;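 active means activation above the mean activation of all test compounds in the run plus 3 SD, cut at about 38% in these data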
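Test system: RD-HGA16 (CHO) cells co-expressing Gα16 and hTAAR1; dosing: one-point dosing at 3 µM (nominal); timing: 17-24 h seeding, 75 min 37 °C dye, 30 min RT; signal: kinetic Fluo-8 calcium fluorescence; read-out basis: % activation relative to PEA EC100 response; controls: DMSO and PEA EC100; replicates: n 1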
nonsel antag count = counter-screen for TAAR1 antagonists: nonselective antagonists | shares compounds with TAAR1 antag | counterscreen cell line, calcium fluorescence, antagonist mode | inhibition, % at 3 µM | actives 77% (n = 2,400); in the data active means inhibition above about 22%;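 further: CHO-Ga16 host cells stimulated with ATP at an EC80 level; 0% = agonist EC80 plus vehicle and 100% = vehicle without agonist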
TAAR1 ant conf = confirmation of human TAAR1 antagonists; shares compounds with TAAR1 antag; TAAR1-expressing cells, fluorescence antagonist read-out; inhibition, % at 3 µM; actives 40% (n = 2,400); in the data active means inhibition above about 49%;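 further: CHO-Ga16 host cells challenged with agonist PEA near its EC80; 0% = agonist at EC80 plus vehicle and 100% = vehicle with no agonist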
Ga16 ag counter = counter-screen for TAAR1 antagonists: nonselective Ga16 agonists; shares compounds with TAAR1 antag; Ga16-expressing cells, calcium fluorescence, agonist counterscreen; activation, % at 3 µM; actives 18% (n = 2,400); AID 651953; in the data active means activation above about 12%;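 further: 0% = vehicle wells and 100% = saturating stimulus response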
TAAR1 ag counter = activates human TAAR1 in antagonist counter-screen | shares compounds with TAAR1 antag | hTAAR1 cell line, fluorescence activation, agonist mode | activation, % at 3 µM | actives 2% (n = 2,400) | AID 651955; in the data active means activation above about 37%;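 further: CHO cells stably expressing TAAR1 with calcium dye readout; 0% = DMSO vehicle and 100% = full agonist response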
Active calls of the source: *; x = no result shown.

SMILES	OX1R antag-1	OX1R antag-2	GPR7 antagonist	TAAR1 antag	CHO parental Ca	TAAR1 agonist	nonsel antag count	TAAR1 ant conf	Ga16 ag counter	TAAR1 ag counter
CCOC(=O)c1ccccc1NC(=O)COC(=O)c1cc([N+](=O)[O-])ccc1N1CCOCC1	-12	43	x	59*	-9	1	27*	30	7	3
Cc1ccc(C)c(Cn2nnc3c(=O)[nH]c(C4CCN(C(=O)c5ccco5)CC4)nc32)c1	-16	6	-1	-11	-26	3	x	x	x	x
COc1ccccc1/C=C1\SC(=S)N(CCC(=O)Nc2nnc(C)s2)C1=O	-16	5	-7	23	-18	3	x	x	x	x
CC(C(=O)Nc1nc(-c2ccc(F)cc2)cs1)N1C(=O)C2CC=CCC2C1=O (stereo not drawn)	4	27	x	78*	6	19	40*	65*	12*	12
COc1ccc(-c2cc(NC(=O)Cc3c[nH]c4ccccc34)ccc2Nc2cccnc2)cc1F	x	x	x	90*	x	20	39*	65*	10	12
COc1ccc(C(=O)N/N=C/c2ccc3cccc(OCc4ccccc4)c3n2)cc1	-24	76*	-7	60*	-35	13	27*	53*	6	5
O=C(COC(=O)c1cccnc1Cl)Nc1nc(-c2ccccc2)cs1	-6	23	-1	68*	-1	17	33*	47	12*	14
CCOCCc1nn2c(=O)cc(CSCC(=O)Nc3cc(C)cc(C)c3)nc2s1	-25	11	1	6	-17	1	x	x	x	x
O=C(N/N=C/c1ccccc1F)c1cccc(NC(=O)c2ccccc2Cl)c1	-30	6	2	59*	-22	18	29*	53*	10	11
CCOC(=O)N1CCN(C(=O)CNC(=O)c2nn(-c3ccc(OC)c(Cl)c3)c(=O)c3ccccc23)CC1	-14	29	-6	62*	-24	16	32*	44	6	9
COc1cc(/C=N/NC(=O)c2cccc(NC(=O)c3ccccc3)c2)ccc1O	-14	11	-6	65*	-23	14	31*	57*	7	7
Cc1ccc2c(c1)C(=O)C(=O)N2Cc1ccc(Br)cc1	-8	3	x	82*	-13	18	19	43	8	0
COc1ccc(CN2CCN(C(=O)c3ccc(S(=O)(=O)N4CCCCCC4)cc3)CC2)cc1	x	x	x	18	x	6	x	x	x	x
CC1CCCC(NC(=O)CN(C)CC(=O)Nc2cccc(F)c2)C1C (stereo not drawn)	-22	6	x	10	-17	0	x	x	x	x
COC(=O)CNC(c1ccccc1)c1cc(C)ccc1NC(=O)c1cccc(Cl)c1 (stereo not drawn)	-32	16	24*	67*	-25	0	23*	47	3	9
O=C(NCCn1cc(SCc2ccccc2)c2ccccc21)c1c(F)cccc1F	8	36	-4	85*	70*	2	32*	47	4	-1
COCCN(C(=O)c1csnn1)C(C(=O)NC1CCCCC1)c1ccccc1F (stereo not drawn)	-18	11	3	-4	-16	0	x	x	x	x
CC1CN(C(=O)c2ccc(-c3cccc(C(F)(F)F)c3)o2)CC(C)O1 (stereo not drawn)	-33	15	x	-43	-19	-2	x	x	x	x
C=CCN1C(=O)C2(NC(=O)c3ccccc3N2)c2ccccc21 (stereo not drawn)	12	8	5	7	-3	2	x	x	x	x
Cc1ccc([N+](=O)[O-])cc1NC(=O)c1ccccc1	-15	21	-1	6	2	-1	x	x	x	x
CC(=O)Nc1cnc(/C=C\CCCO)cn1	x	x	x	1	x	0	x	x	x	x
CCC1(CC)NC(=O)N(CC(=O)OCC(=O)Nc2ccccc2[N+](=O)[O-])C1=O	-12	38	-8	68*	-9	19	23*	52*	12*	10
COC(=O)c1ccc2nc(-c3cccc(Br)c3)c(Cc3cccc(Cl)c3)n2c1	x	x	x	-29	x	8	x	x	x	x
CC(=O)Nn1c(COc2ccccc2C)nc2ccccc2c1=O	-2	16	23	-1	-4	6	x	x	x	x
O=C(C(Sc1ccccc1)c1ccccc1)N1CCN(c2ccccc2F)CC1 (stereo not drawn)	-15	28	14	50*	-17	6	17	36	7	8
SMILES	OX1R antag-1	OX1R antag-2	GPR7 antagonist	TAAR1 antag	CHO parental Ca	TAAR1 agonist	nonsel antag count	TAAR1 ant conf	Ga16 ag counter	TAAR1 ag counter
CCOc1ncccc1C(=O)NCc1ccccc1F	-19	31	-12	-28	-8	-2	x	x	x	x
COC(=O)C1=C(C)N(Cc2ccc(C(F)(F)F)cc2)C(=NCc2ccccc2)NC1c1cccc(Cl)c1 (stereo not drawn)	x	x	x	60*	x	27	39*	37	13*	35
CCOC(=O)c1c(-c2ccccc2)nnn1-c1nc(OCC)nc(N2CCCCC2)n1	-25	7	-1	53*	52*	13	23*	30	6	6
Cc1nc(-c2cccc(NC(=O)c3ccc(Cl)c(S(=O)(=O)N4CCCC4)c3)c2)cs1	x	x	x	62*	x	11	26*	45	10	6
N#Cc1ccc(-c2c(-c3ccccc3)ncc3cc(F)ccc23)cc1	-16	12	x	59*	-29	1	18	44	1	3
Cc1nc2c(OCc3ccc(OC(F)F)cc3)cccn2c1N(C)C(=O)CCC1CCCC1	x	x	x	78*	x	2	39*	54*	7	3
CCOC(=O)Cn1nnc(-c2cc(OC)c(OC)c(OC)c2)n1	-10	1	-7	-1	-5	6	x	x	x	x
Cc1cc(Br)ccc1NC(=O)c1ccccc1-c1ccccc1	-54	29	-7	57*	-36	1	3	1	2	2
CC1(Cc2ccccc2Cl)C(=O)Nc2c(Cl)ccc(Cl)c21 (stereo not drawn)	x	x	x	57*	x	3	0	32	15*	32
CN1CCN(C(=O)c2ccc(CSc3ccc(Cl)cc3)cc2)CC1	4	28	-1	11	20	7	x	x	x	x
